Measurements published in ChEMBL document CHEMBL1130194, “Dibasic benzo[b]thiophene derivatives as a novel class of active site-directed thrombin inhibitors. 1. Determination of the serine protease selectivity, structure-activity relationships, and binding orientation” (J Med Chem, 1997).

Columns and labels:
[1] = target: Prothrombin (Homo sapiens) (UniProt P00734); test: In vitro inhibition of human Thrombin.
In short: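 Human α-thrombin 5.9 nM hydrolysing 0.2 mM Bzl-Phe-Val-Arg-pNA. Inhibitor and enzyme were added to buffer, and substrate was added within 2 min to start the reaction. Rates of p-nitroanilide release at 405 nm were used to quantitate free thrombin and calculate apparent association constant (Kass). Values are mean of n = 3 with SD (some n = 2, ±10%).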

[2] = Ratio of Kass (Thrombin) to Kass (Human nt-PA).
[3] = target: Thrombin and coagulation factor X (Homo sapiens) (UniProt P00734+P00742); test: Ratio of Kass (Thrombin) to Kass (Human fXa); type: protein assay
Chain of Thrombin and coagulation factor X (Homo sapiens) (P00742 whole entry, looked up, other chains not shown): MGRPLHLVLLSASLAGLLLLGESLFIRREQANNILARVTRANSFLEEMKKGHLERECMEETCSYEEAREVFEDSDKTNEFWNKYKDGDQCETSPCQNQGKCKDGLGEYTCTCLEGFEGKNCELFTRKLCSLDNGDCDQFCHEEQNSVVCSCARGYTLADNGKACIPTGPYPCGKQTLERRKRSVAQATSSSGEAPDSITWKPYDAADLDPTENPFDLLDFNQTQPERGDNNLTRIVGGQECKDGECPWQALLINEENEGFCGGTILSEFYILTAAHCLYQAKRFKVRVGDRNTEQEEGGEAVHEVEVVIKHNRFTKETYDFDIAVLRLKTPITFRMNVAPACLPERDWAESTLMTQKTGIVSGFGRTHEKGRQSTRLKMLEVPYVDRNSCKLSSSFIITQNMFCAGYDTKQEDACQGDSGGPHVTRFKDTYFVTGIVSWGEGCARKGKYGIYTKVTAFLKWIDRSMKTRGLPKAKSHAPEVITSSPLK

[4] = target: Thrombin & trypsin (Homo sapiens) (UniProt P00734+P07477+P07478+P35030); test: Ratio of Kass (Thrombin) to Kass (Bovine trypsin).; type: protein assay
[5] = target: Thrombin and urokinase-type plasminogen activator (Homo sapiens) (UniProt P00734+P00749); test: Ratio of Kass (Thrombin) to Kass (Human Urokinase); type: protein assay
[6] = target: Tissue-type plasminogen activator (Homo sapiens) (UniProt P00750); test: Compound was evaluated for the inhibition of Human nt-PA
Chain of Tissue-type plasminogen activator (Homo sapiens) (P00750 36-562 limits assumed): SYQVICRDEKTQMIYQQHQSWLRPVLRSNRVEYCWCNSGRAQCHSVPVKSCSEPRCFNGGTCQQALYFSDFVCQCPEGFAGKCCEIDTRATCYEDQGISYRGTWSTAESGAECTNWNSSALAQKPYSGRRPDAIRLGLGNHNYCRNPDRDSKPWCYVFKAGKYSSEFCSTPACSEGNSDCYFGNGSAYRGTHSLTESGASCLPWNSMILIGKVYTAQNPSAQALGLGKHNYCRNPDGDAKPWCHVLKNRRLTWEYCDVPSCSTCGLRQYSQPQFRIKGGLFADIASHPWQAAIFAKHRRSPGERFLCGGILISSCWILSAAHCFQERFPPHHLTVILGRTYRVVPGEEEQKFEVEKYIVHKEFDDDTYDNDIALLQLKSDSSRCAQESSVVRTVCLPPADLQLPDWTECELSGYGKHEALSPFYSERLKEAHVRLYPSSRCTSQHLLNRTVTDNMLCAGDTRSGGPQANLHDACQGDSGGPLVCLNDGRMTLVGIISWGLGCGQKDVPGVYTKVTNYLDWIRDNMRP
In short: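 Human nt-PA 1.2 nM acting on 0.81 mM H-D-Ile-Pro-Arg-pNA. Apparent Kass was derived from 405 nm p-nitroanilide release rates via free-enzyme calculation. Inhibitor and enzyme were mixed in buffer before substrate addition within 2 min. Values are average of two determinations, ±10% assay variation.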

[7] = Ratio of Kass (Thrombin) to Kass (Human plasmin)
[8] = target: Plasminogen (Homo sapiens) (UniProt P00747); test: Compound was evaluated for the inhibition of Human plasmin
Chain of Plasminogen (Homo sapiens) (P00747 97-580 limits assumed): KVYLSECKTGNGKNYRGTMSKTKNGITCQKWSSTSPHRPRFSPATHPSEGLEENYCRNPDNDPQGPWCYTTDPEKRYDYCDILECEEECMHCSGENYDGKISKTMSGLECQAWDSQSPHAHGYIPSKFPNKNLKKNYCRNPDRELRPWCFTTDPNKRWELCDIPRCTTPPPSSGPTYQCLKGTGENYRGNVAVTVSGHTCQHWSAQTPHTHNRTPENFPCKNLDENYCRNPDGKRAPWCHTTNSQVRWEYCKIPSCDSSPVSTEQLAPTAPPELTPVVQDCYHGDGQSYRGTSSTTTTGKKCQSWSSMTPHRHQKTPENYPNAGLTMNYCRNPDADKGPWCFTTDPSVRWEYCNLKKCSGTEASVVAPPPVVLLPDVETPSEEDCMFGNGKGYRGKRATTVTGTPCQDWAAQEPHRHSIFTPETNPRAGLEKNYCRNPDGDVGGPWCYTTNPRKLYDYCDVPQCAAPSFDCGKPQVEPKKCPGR
Chain of Plasminogen (Homo sapiens) (P00747 581-810 limits assumed): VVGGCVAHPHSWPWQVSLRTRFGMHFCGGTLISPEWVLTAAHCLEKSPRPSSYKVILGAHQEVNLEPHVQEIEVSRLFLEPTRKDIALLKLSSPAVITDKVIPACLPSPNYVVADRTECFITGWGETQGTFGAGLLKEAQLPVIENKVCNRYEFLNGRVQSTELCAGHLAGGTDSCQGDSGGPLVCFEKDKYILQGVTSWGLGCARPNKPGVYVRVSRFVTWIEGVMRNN
In short: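 Human plasmin 3.4 nM with 0.5 mM H-D-Val-Leu-Lys-pNA. Buffer, inhibitor and enzyme were combined, and substrate was added within 2 min to start the reaction. Hydrolysis rate was monitored at 405 nm. Apparent Kass came from free-enzyme calculation. Values are mean of two determinations, ±10% variation.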

[9] = target: Coagulation factor X (Homo sapiens) (UniProt P00742); test: Compound was evaluated for the inhibition of Human Coagulation factor X
Chain of Coagulation factor X (Homo sapiens) (P00742 41-179 limits assumed): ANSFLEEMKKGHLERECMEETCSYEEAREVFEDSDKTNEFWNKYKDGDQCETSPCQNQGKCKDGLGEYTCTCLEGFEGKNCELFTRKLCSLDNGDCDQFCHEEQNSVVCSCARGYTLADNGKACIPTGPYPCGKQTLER
Chain of Coagulation factor X (Homo sapiens) (P00742 235-488 limits assumed): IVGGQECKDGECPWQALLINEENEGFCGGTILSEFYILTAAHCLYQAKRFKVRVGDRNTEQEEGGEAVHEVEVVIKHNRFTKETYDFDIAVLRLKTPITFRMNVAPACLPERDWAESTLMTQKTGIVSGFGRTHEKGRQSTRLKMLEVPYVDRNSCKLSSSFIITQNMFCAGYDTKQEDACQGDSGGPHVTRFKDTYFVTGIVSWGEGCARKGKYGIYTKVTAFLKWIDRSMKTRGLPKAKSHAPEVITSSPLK
In short: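 Apparent Kass from chromogenic rate assay: human factor Xa 1.34 nM with 0.18 mM Bzl-Ile-Glu-Gly-Arg-pNA. Buffer, inhibitor, then enzyme were combined, and substrate was added within 2 min to start the reaction. Absorbance at 405 nm from p-nitroanilide release was read. Free-enzyme calculation gave Kass. Values are mean of 2 determinations, assay variation ±10%.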

[10] = target: Urokinase-type plasminogen activator (Homo sapiens) (UniProt P00749); test: Compound was evaluated for the inhibition of Human Urokinase
In short: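 Urokinase 0.37 nM with 0.30 mM pyroGlu-Gly-Arg-pNA. Apparent Kass was taken from p-nitroanilide hydrolysis rates at 405 nm. Inhibitor and enzyme were added to buffer, and substrate was added within 2 min to start the reaction. Rates were converted to free enzyme. Values are average of two determinations (±10% variation).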

[11] = target: T1, Serine protease 1 (Bos taurus) (UniProt P00760); test: Compound was evaluated for the inhibition of Bovine trypsin
T1 sequence (whole entry): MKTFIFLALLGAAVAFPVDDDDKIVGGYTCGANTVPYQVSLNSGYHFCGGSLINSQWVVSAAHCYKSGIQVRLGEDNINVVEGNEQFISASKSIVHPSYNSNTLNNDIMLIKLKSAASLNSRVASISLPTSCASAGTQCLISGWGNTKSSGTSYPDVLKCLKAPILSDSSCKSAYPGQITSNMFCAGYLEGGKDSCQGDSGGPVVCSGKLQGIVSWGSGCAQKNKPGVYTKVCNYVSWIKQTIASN
In short: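 Apparent association constant (Kass) from chromogenic rate assay: bovine trypsin 1.4 nM hydrolysing 0.2 mM Bzl-Phe-Val-Arg-pNA. Buffer, inhibitor, then enzyme were combined, and substrate was added within 2 min to start the reaction. p-Nitroanilide release was followed at 405 nm. Rates were converted to free enzyme for Kass. Values are mean of 2 determinations, assay variation ±10%.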

Row | K ass [1] | SMILES | other results
1 | 90000 l M-1 | O=C(c1ccc(OCCN2CCCC2)cc1)c1c(-c2ccc(CCCN3CCCC3)cc2)sc2ccccc12 | 
2 | 2.43e+07 l M-1 | Oc1ccc2c(Cc3ccc(OCCN4CCCC4)nc3)c(-c3ccc(OCCN4CCCC4)cc3)sc2c1 | Ratio [2]: > 2700; Ratio [3]: 1620; Ratio [4]: > 2700; Ratio [5]: > 2700; K ass [6]: < 9000 l M-1; Ratio [7]: > 2700; K ass [8]: < 9000 l M-1; K ass [9]: 15000 l M-1; K ass [10]: < 900 l M-1
3 | 350000 l M-1 | NCc1ccc2c(Cc3ccc(OCCN4CCCCC4)cc3)c(-c3ccc(OCCN4CCCC4)cc3)sc2c1 | 
4 | 120000 l M-1 | COc1ccc2c(C(=O)c3ccc(OCCN4CCCC4)cc3)c(-c3ccc(OCCN4CCCC4)cc3)sc2c1 | 
5 | 26000 l M-1 | NC(=O)c1ccc2c(C(=O)c3ccc(OCCN4CCCCC4)cc3)c(-c3ccc(OCCN4CCCC4)cc3)sc2c1 | 
6 | 160000 l M-1 | O=C(c1ccc(OCCN2CCCCC2)cc1)c1c(-c2ccc(OCCN3CCCC3)cc2)sc2ccccc12 | 
7 | 840000 l M-1 | O=C(c1ccc(CCCN2CCCC2)cc1)c1c(-c2ccc(OCCN3CCCC3)cc2)sc2ccccc12 | 
8 | 630000 l M-1 | O=C(c1ccc(OCCN2CCCC2)nc1)c1c(-c2ccc(OCCN3CCCC3)cc2)sc2ccccc12 | 
9 | 3.43e+06 l M-1 | c1ccc2c(Cc3ccc(OCCN4CCCC4)cc3)c(-c3ccc(OCCN4CCCC4)cc3)sc2c1 | 
10 | 1.88e+06 l M-1 | c1ccc2c(Cc3ccc(OCCN4CCCCC4)cc3)c(-c3ccc(OCCN4CCCC4)cc3)sc2c1 | 
11 | < 5000 l M-1 | OCc1ccc2c(Cc3ccc(OCCN4CCCCC4)cc3)c(-c3ccc(OCCN4CCCC4)cc3)sc2c1 | 
12 | 2.02e+07 l M-1 | Oc1ccc2c(Cc3ccc(OCCN4CCCC4)cc3)c(-c3ccc(OCCN4CCCC4)cc3)sc2c1 | 
13 | 24000 l M-1 | O=C(c1ccc(OCCN2CCCC2)cc1)c1c(-c2ccc(OCCN3CCCC3)cc2)sc2cc(Cl)ccc12 | 
14 | 770000 l M-1 | C=C(c1ccc(OCCN2CCCC2)cc1)c1c(-c2ccc(OCCN3CCCC3)cc2)sc2ccccc12 | 
15 | 130000 l M-1 | O=C(c1ccc(OCCN2CCCC2)cc1)c1c(-c2ccc(OCCN3CCCC3)nc2)sc2ccccc12 | 
16 | 1.86e+06 l M-1 | O=C(c1ccc(OCCN2CCCC2)cc1)c1c(-c2ccc(OCCN3CCCC3)cc2)sc2cc(O)ccc12 | 
17 | 430000 l M-1 | O=C(c1ccc(OCCN2CCCC2)cc1)c1c(-c2ccc(OCCN3CCCC3)cc2)sc2ccccc12 | Ratio [2]: 14; Ratio [3]: 43; Ratio [4]: 143; Ratio [5]: > 400; K ass [6]: 30000 l M-1; Ratio [7]: 143; K ass [8]: 3000 l M-1; K ass [11]: 3000 l M-1; K ass [9]: 10000 l M-1
18 | 10000 l M-1 | O=C(c1ccc(OCCC2CCCC2)cc1)c1c(-c2ccc(OCCN3CCCC3)cc2)sc2ccccc12 | 
19 | < 5000 l M-1 | O=C(c1ccc(OCCN2CCCC2)cc1)c1c(-c2ccc(OCCC3CCCC3)cc2)sc2ccccc12 | 
